Consider nine molecules from ChEMBL document CHEMBL4706509, “Oligosaccharide-camptothecin conjugates as potential antineoplastic drugs: Design, synthesis and biological evaluation” (Eur J Med Chem, 2020).

SMILES strings stand for the structures. ≈ marks a conversion by molar mass, not a printed value. Calls of active or inactive are those of the source. The calls are words filed in the database; no cut-off is given here. A value given as a limit tells only on which side of the number the result lay.

Broadly, the IC50 is the concentration needed to halve the response being measured. By solubility is commonly meant the dissolved amount per volume that the medium holds. High values mean a readily soluble substance, low ones a poorly soluble substance. As usually defined, the LD50 is the dose at which mortality reaches 50%.

One series concerns HepG2. In words: Antitumor activity against human HepG2 cells assessed as inhibition of cell growth measured after 48 hrs by MTT assay. The series is classed as functional, cell-based. To be noted: HepG2, 48 h. The essentials: (§1)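 MTT assay; cells seeded in 96-well plates, exposed 48 h to freshly prepared compound at five concentrations, four replicate wells each; MTT (5 mg/mL) added for 4 h, formazan dissolved in DMSO, absorbance at 490 nm. IC50 by nonlinear regression; mean of three independent experiments.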
(Tetrazolium assays rely on reduction of a dye to a coloured formazan, in cell work by metabolically active cells.)

The next series deals with HCT-116. In words: Antitumor activity against human HCT-116 cells assessed as inhibition of cell growth measured after 48 hrs by MTT assay. The series is classed as functional, cell-based. To be noted: HCT-116, 48 h. The method, boiled down: as §1
The test system of another series is SW1990. The series can be described thus: Antitumor activity against human SW1990 cells assessed as inhibition of cell growth measured after 48 hrs by MTT assay. The series is classed as functional, cell-based. To be noted: SW1990, 48 h. The method, boiled down:
as §1

In the next series the test system is HEK293. The series can be described thus: Cytotoxicity against human HEK293 cells assessed as reduction in cell viability measured after 48 hrs by MTT assay. The series is classed as cell-based. To be noted: HEK293, 48 h. The method, boiled down:
as §1

For series [1], the target named is T1, DNA topoisomerase 1 (Homo sapiens) (UniProt P11387).
T1 sequence (whole entry): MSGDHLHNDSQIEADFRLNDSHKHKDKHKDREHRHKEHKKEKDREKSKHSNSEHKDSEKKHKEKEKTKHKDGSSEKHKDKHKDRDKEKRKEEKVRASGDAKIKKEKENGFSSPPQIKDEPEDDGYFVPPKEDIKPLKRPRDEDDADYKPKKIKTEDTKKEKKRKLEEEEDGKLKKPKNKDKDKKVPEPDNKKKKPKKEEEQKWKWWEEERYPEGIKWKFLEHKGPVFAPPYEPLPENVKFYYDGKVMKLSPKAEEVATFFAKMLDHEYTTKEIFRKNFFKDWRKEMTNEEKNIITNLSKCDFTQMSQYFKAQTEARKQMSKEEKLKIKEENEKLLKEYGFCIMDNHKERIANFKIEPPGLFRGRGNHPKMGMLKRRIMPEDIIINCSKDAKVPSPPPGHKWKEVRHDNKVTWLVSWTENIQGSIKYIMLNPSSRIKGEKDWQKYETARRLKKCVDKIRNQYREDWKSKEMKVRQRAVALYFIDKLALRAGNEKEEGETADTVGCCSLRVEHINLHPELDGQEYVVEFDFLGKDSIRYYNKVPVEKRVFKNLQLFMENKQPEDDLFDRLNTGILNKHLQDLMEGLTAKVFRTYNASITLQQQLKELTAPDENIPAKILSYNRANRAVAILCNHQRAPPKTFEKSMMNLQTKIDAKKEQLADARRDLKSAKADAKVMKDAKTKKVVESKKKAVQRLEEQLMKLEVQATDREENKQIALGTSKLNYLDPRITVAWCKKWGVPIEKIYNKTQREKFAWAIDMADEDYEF
In words: Inhibition of human recombinant Topoisomerase 1 using supercoiled pBR322 DNA as substrate at 100 uM incubated for 30 mins by ethidium bromide staining based agarose gel electrophoresis. The method, boiled down: (§2)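 Cell-free relaxation assay: 1 U recombinant human Topo I with 0.5 µg supercoiled pBR322 in Topo I buffer (Tris-HCl pH 8.0, KCl, MgCl2, DTT, 0.1% BSA), 37 °C for 30 min. 10-HCPT and irinotecan as positive controls. Supercoiled, relaxed and nicked forms resolved on 0.8% agarose in TAE, 90 V for 2 h, ethidium bromide stained.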

The nature of series [2]: Aqueous solubility of the compound in 0.1 M Na2HPO4 solution at pH 7.4 incubated for 24 hrs by HPLC analysis. The series is classed as physicochemical. To be noted: for solubility at 24 h: 0.1 M Na2HPO4 solution, pH 7.4. The method, boiled down:
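Excess solid shaken in 0.2 mL 0.1 M phosphate buffer, pH 7.4, at 25 °C for 24 h, then filtered. Filtrate (100 µL) diluted to 1.5 mL and analysed by isocratic HPLC (CH3CN:H2O 40/60, 1.0 mL/min, 35 °C column, 254 nm). Concentration read from a calibration curve built from DMSO standards. Values are the mean of triplicate determinations, in mg/mL.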

The nature of series [3]: Stability of compound in 10% phosphate buffer assessed as proportion of lactone form level at pH 7.4 measured after 48 hrs by HPLC analysis. To be noted: read-out: Drug metabolism. The series is classed as physicochemical. The essentials: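 1.0 mg dissolved in 50 mL 0.1 M phosphate buffer, pH 7.4, and shaken at 37 °C. […] Lactone versus carboxylate (ring-opened) form quantified by HPLC area normalisation. Mean of triplicate determinations.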

The target of series [4] is T1, DNA topoisomerase 1 (Homo sapiens). In words: Inhibition of human recombinant Topoisomerase 1 using supercoiled pBR322 DNA as substrate at 50 uM incubated for 30 mins by ethidium bromide staining based agarose gel electrophoresis. The essentials:
as §2

Series [5] is described as follows: Ratio of test compound solubility to camptothecin solubility in 0.1 M Na2HPO4 solution at pH 7.4 incubated for 24 hrs by HPLC analysis. The series is classed as physicochemical. To be noted: buffer, pH 7.4, 24 h.
Series [6] in a line: Toxicity in iv dosed ICR mouse measured for 14 days. The series is classed as organism-based. To be noted: in vivo, time 14 day.

Turning to `CC[C@@]1(OC(=O)NCCO[C@@H]2O[C@H](COC(C)=O)[C@@H](OC(C)=O)[C@H](OC(C)=O)[C@@H]2O[C@H]2O[C@H](COC(C)=O)[C@@H](OC(C)=O)[C@H](OC(N)=O)[C@H]2OC(C)=O)C(=O)OCc2c1cc1n(c2=O)Cc2cc3ccccc3nc2-1`, the half-inhibitory concentration (IC50) came to 4200 nM in the series on HepG2, 6700 nM in the series on HCT-116, 25100 nM with SW1990 and 1600 nM in the series with HEK293. Also, in series [1], the inhibition result was “Active”.
As for `CC[C@@]1(O)C(=O)OCc2c1cc1n(c2=O)Cc2cc3ccccc3nc2-1` [CAMPTOTHECIN], the IC50 in the series on HepG2 was 400 nM; in the series with HCT-116, 400 nM; in the series with SW1990 it was 200 nM; in the series on HEK293 it was 600 nM. For the same molecule, the solubility in series [2] (buffer, pH 7.4, 24 h) was determined as 60 µg/mL (≈ 172 µM). Moreover, the remaining at 48 h in series [3] came to 5%.
In the case of `CC[C@@]1(OC(=O)NCCOCCOCCO[C@@H]2O[C@H](COC(C)=O)[C@H](OC(C)=O)[C@H](OC(C)=O)[C@H]2OC(C)=O)C(=O)OCc2c1cc1n(c2=O)Cc2cc3ccccc3nc2-1`, the IC50 in the series on HepG2 was 700 nM; in the series on HCT-116, 900 nM; in the series on SW1990, 8300 nM; in the series with HEK293, 800 nM. The inhibition result in [1] was “Active”.
As to `CC[C@@]1(OC(=O)NCCOCCO[C@@H]2O[C@H](COC(C)=O)[C@H](OC(C)=O)[C@H](OC(C)=O)[C@H]2OC(C)=O)C(=O)OCc2c1cc1n(c2=O)Cc2cc3ccccc3nc2-1`, the IC50 was 5600 nM with HepG2, 3500 nM with HCT-116, 15700 nM in the series on SW1990 and greater than 100000 nM in the series on HEK293. For the same molecule, the inhibition result in series [4] and in [1] was “Active” in each case. Moreover, the solubility at 24 h in series [2] turned out to be 500 µg/mL (≈ 617 µM). In addition, in [3], the remaining at 48 h turned out to be 91%.
`CC[C@@]1(OC(=O)NCCOCCO[C@@H]2O[C@H](CO)[C@@H](O)[C@H](OC(N)=O)[C@@H]2O)C(=O)OCc2c1cc1n(c2=O)Cc2cc3ccccc3nc2-1`: the IC50 with HepG2 was determined as 900 nM; in the series with HCT-116, 1200 nM; in the series on SW1990 it was 5200 nM; in the series on HEK293, 52100 nM. Besides, the inhibition result in series [4] and in series [1] was “Active” throughout. In series [2], the solubility at 24 h amounted to 16300 µg/mL (≈ 23800 µM). In addition, in [5], the Ratio came out at 2717. For the same molecule, the remaining at 48 h in [3] turned out to be 92%.
In the case of `CC[C@@]1(OC(=O)NCCOCCO[C@@H]2O[C@H](COC(C)=O)[C@@H](OC(C)=O)[C@H](OC(C)=O)[C@@H]2O[C@H]2O[C@H](COC(C)=O)[C@@H](OC(C)=O)[C@H](OC(N)=O)[C@H]2OC(C)=O)C(=O)OCc2c1cc1n(c2=O)Cc2cc3ccccc3nc2-1`, the IC50 in the series with HepG2 came out at 1600 nM; in the series with HCT-116, 1300 nM; in the series with SW1990, 11300 nM; in the series on HEK293, 1500 nM. In addition, the inhibition result in [4] and in series [1] was “Active” in each case.
As to `CC[C@@]1(OC(=O)NCCOCCOCCO[C@@H]2O[C@H](CO)[C@H](O)[C@H](O)[C@H]2O)C(=O)OCc2c1cc1n(c2=O)Cc2cc3ccccc3nc2-1`, the IC50 was found to be 1200 nM with HepG2, 8200 nM in the series with HCT-116, 19900 nM with SW1990 and 700 nM in the series with HEK293. Also, the inhibition result in series [1] was “Active”.
Consider `CC[C@@]1(O)C(=O)OCc2c1cc1n(c2=O)Cc2cc3cc(O)ccc3nc2-1`, for which the inhibition result in series [1] is “Active”.
Regarding `CCc1c2c(nc3ccc(OC(=O)N4CCC(N5CCCCC5)CC4)cc13)-c1cc3c(c(=O)n1C2)COC(=O)[C@]3(O)CC` [IRINOTECAN], the concentration for half-maximal inhibition (IC50) in the series with HepG2, in the series on HCT-116, in the series with SW1990 and in the series with HEK293 was greater than 100000 nM in each case. Further, the inhibition result in [1] was “Active”. The molecule further had an LD50 at 336 h in series [6] of 85.1 mg/kg.
